Where only a bound is given, the exact number is not on record here.

From ChEMBL document CHEMBL5257120 (Bioorg Med Chem, 2023) come the findings set out here.

The species entered for one series is Homo sapiens. Briefly: Selectivity ratio, ratio of inhibition of HDAC in human HeLa nuclear extract assessed as residual activity to inhibition of human recombinant HDAC6 assessed as residual activity. In a few lines: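 Compounds at 20 μM tested by fluorometric assay on HeLa nuclear extract (class I/II HDACs) and on human recombinant HDAC6. Residual activity is expressed relative to untreated control. Selectivity is the ratio of PanHDAC to HDAC6 residual activity: ≥7 high, 2.5–6.9 moderate, <2.5 low.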

Series [1] can be described thus: Antiinflammatory activity in mouse peritoneal macrophage assessed as reduction in LPS-induced TNFalpha production at 10 ug/ml. The series is classed as functional. The settings on record: dose 10 µg/ml.
Series [2] in a line: Antiinflammatory activity in mouse peritoneal macrophage assessed as reduction in LPS-induced IL6 production at 10 ug/ml. To be noted: dose 10 µg/ml. The series is classed as functional.
Series [3] is described as follows: Toxicity in Swiss albino mouse assessed as change in body weight at 50 mg/kg, po administered for 7 days (reference value: 29.35 +/- 0.57 g). The series is classed as organism-based. To be noted: in vivo, 168 h, time 7 day.
Series [4] is described as follows: Toxicity in Swiss albino mouse assessed as change in body weight at 300 mg/kg, po administered for 7 days (reference value: 29.35 +/- 0.57 g). In kind it is organism-based. To be noted: in vivo, 168 h, time 7 day.
The nature of series [5]: Toxicity in Swiss albino mouse assessed as WBC level at 1000 mg/kg, po administered for 7 days (reference value: 5.29 +/- 0.51 10^3/mm3). In kind it is organism-based. To be noted: in vivo, 168 h, time 7 day. In short, it runs like this: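 Single acute oral dose (5, 50, 300 or 1000 mg/kg) given to Swiss albino mice, n = 6, with 7-day observation. At the end, haematological and serum biochemical parameters were measured. Compared with untreated controls; mean ± SE, ANOVA, p < 0.05.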

A short description of series [6]: Toxicity in Swiss albino mouse assessed as change in absolute liver weight at 5 to 1000 mg/kg, po administered for 7 days. The settings on record: in vivo, 168 h, dose 5-1000 mg/kg, time 7 day. The series is classed as organism-based.
Series [7] is described as follows: Toxicity in Swiss albino mouse assessed as change in absolute brain weight at 5 to 1000 mg/kg, po administered for 7 days. The series is classed as organism-based. To be noted: in vivo, 168 h, dose 5-1000 mg/kg, time 7 day.

`COc1cc(C2/C(=C/c3ccc(/C=C/C(=O)NO)cc3)C(=O)c3cc(OC)c(OC)c(OC)c32)cc(OC)c1OC` (stereo not drawn): the Ratio in the series filed under Homo sapiens was less than 0.5. Besides, the Activity is 872.08 pg/mL in series [1]; 2199.42 pg/mL in series [2]; 28.18 g in series [3]; 30.22 g in series [4]; 4.73 10^3/mm3 in series [5]; “Non-Toxic” in series [6]. Moreover, the Activity entry in series [7] was “Non-Toxic”.
